According to ChEMBL document CHEMBL1154944, “Azole-based inhibitors of AKT/PKB for the treatment of cancer” (Bioorg Med Chem Lett, 2010):
pIC50: −log10 of the molar value.

Experiments:
[1] = biological target: Mast/stem cell growth factor receptor Kit (Homo sapiens, UniProt P10721); assay: Inhibition of cKIT
[2] = Plasma concentration in human U87MG cells xenografted CD1 nude mouse at 30 mg/kg, po QD for 18 days measured after 3 hrs post last dose; format: ADME, organism-based, U-87MG ATCC; design: dose 30 mg/kg, route oral
Summary of the method: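 Female CD1 nude mice bearing U-87 MG tumors (n = 10) dosed 30 mg/kg po daily for 18 d. Plasma sampled 3 h after the last dose.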

[3] = Cytotoxicity against human U87MG cells after 3 days by alamar blue assay; format: functional, cell-based, U-87MG ATCC; settings: U-87 MG, 72 h
Summary of the method: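 U-87 MG cells seeded at 6000 cells/well in 5% FBS and treated with threefold serial dilutions for three days. Viability read by alamarBlue staining.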

[4] = AUC (0 to 24 hrs) in Sprague-Dawley rat at 5 mg/kg, po; format: ADME, organism-based; design: time < 24 hr, dose 5 mg/kg, route oral; settings: plasma
Summary of the method: (§1)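 Male Sprague Dawley rats (n = 3) given 5 mg/kg orally in 2% HPMC, 1% Tween 80, pH 2.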

[5] = Half life in Sprague-Dawley rat at 2 mg/kg, iv; format: ADME, organism-based; design: dose 2 mg/kg, route intravenous; settings: in vivo
Summary of the method: (§2)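 Male Sprague Dawley rats (n = 3) given 2 mg/kg intravenously in DMSO.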

[6] = biological target: Vascular endothelial growth factor receptor 2 (Homo sapiens, UniProt P35968); assay: Inhibition of KDR
Vascular endothelial growth factor receptor 2, sequence (P35968 whole entry): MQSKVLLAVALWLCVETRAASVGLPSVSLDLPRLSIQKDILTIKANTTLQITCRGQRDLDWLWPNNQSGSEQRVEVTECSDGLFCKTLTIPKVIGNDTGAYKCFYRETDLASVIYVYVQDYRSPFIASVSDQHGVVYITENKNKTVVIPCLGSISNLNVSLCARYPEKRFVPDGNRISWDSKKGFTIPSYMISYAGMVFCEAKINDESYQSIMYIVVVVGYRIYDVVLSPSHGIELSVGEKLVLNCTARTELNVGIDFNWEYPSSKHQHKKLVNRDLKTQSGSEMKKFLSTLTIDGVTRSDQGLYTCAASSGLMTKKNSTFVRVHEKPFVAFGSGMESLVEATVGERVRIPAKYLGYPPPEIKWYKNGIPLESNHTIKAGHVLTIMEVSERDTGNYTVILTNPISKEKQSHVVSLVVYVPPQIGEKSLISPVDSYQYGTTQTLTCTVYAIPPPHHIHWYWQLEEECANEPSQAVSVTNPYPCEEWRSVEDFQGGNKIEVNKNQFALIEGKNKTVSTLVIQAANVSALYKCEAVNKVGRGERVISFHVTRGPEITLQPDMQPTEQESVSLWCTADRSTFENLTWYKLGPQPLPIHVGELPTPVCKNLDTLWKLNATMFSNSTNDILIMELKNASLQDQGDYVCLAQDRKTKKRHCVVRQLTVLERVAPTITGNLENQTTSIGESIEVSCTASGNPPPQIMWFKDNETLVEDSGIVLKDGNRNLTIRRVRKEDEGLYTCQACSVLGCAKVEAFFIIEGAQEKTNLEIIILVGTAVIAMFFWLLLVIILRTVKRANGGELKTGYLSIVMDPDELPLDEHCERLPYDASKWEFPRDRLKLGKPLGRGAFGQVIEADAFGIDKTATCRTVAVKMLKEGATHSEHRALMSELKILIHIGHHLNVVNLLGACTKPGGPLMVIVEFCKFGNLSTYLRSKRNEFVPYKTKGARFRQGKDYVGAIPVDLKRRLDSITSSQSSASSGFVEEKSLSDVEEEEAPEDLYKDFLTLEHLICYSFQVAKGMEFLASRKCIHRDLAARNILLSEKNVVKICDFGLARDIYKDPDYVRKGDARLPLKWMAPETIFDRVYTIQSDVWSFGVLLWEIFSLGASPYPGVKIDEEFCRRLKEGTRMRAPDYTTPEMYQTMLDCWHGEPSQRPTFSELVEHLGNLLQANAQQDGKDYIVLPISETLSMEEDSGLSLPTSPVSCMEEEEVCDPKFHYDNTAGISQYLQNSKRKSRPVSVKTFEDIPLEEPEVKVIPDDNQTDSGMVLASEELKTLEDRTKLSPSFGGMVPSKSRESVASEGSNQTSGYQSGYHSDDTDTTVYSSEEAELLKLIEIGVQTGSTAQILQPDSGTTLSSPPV

[7] = test system: Mus musculus; assay: Inhibition of HGF-stimulated AKT signaling pathway in mouse liver assessed as phosphorylated PRAS40 level at 30 mg/kg, po dosed 6 hrs prior to HGF challenge and measured after 5 mins by ELISA; format: functional
Summary of the method: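 Mice (n = 3, female) dosed 30 mg/kg po in 0.1% PBS/BSA. At 6 h, HGF given by tail-vein injection. Livers harvested 5 min later, and phospho- and total PRAS40 measured by ELISA; inhibition taken from pPRAS40/total ratio. Factorial ANOVA with Dunnett's post hoc test.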

[8] = Cmax in Sprague-Dawley rat at 5 mg/kg, po; format: ADME, organism-based; design: dose 5 mg/kg, route oral; settings: in vivo; summary of the method: as §1
[9] = Volume of distribution at steady state in Sprague-Dawley rat at 2 mg/kg, iv; format: ADME, organism-based; design: dose 2 mg/kg, route intravenous; settings: in vivo, read-out: Vdss; summary of the method: as §2
[10] = Plasma concentration in mouse at 30 mg/kg, po after 6 hrs; format: ADME, organism-based; design: dose 30 mg/kg, route oral
[11] = biological target: T1, RAC-alpha serine/threonine-protein kinase (Homo sapiens, UniProt P31749); assay: Inhibition of AKT1 after 10 mins by [gamma33]ATP assay
T1 sequence (P31749 whole entry): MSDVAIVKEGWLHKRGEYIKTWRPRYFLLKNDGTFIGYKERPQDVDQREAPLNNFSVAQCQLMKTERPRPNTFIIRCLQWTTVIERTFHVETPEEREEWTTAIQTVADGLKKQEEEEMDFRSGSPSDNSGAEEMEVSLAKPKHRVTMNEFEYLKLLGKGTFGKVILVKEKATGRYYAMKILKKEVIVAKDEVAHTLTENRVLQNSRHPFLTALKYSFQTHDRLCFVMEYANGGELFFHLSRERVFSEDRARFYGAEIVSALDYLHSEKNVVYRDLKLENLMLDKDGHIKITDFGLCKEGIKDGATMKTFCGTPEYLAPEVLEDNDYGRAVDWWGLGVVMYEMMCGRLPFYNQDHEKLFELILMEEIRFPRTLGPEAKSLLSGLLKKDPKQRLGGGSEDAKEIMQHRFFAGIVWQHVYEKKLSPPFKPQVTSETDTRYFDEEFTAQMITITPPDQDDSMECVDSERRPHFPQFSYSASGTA

[12] = test system: Mus musculus; assay: Toxicity in human U87MG cells xenografted CD1 nude mouse assessed as loss in body weight po QD for 18 days relative to control; format: organism-based, U-87MG ATCC; settings: in vivo, 432 h
Summary of the method: (§3)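 10-week-old female CD1 nude mice injected sc in the flank with 5 × 10⁶ U-87 MG cells in DMEM. On day 10, randomized (n = 10) at ~200 mm³, then dosed po once daily for 18 d with supplemented diet. Tumors and body weight recorded twice weekly. Volume = length × width × height, analyzed by RMANOVA versus vehicle.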

[13] = biological target: T1, RAC-alpha serine/threonine-protein kinase; assay: Inhibition of human AKT1 in human U87MG cells assessed as PRAS40 phosphorylation after 1 hr by ELISA; format: cell-based, U-87MG ATCC
Summary of the method: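 U-87 MG cells in 5% FBS incubated with inhibitor in threefold serial dilutions for 1 h at 37 °C, then lysed. Phospho-PRAS40 (Thr246) quantified by ELISA and normalized to total PRAS40. Mean ± SD where three or more measurements.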

[14] = biological target: Cyclin-dependent kinase 1 (Homo sapiens, UniProt P06493); assay: Inhibition of CDK1
Cyclin-dependent kinase 1, sequence (P06493 whole entry): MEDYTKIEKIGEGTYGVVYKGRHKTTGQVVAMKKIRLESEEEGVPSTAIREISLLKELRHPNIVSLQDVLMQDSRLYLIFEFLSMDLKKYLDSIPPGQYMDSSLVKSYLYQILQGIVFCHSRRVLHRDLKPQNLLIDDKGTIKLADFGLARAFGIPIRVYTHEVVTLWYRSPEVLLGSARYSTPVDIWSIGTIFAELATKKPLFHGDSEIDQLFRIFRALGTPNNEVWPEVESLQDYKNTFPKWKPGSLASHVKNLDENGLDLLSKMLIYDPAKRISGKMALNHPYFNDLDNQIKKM

[15] = Oral bioavailability in Sprague-Dawley rat at 5 mg/kg; format: ADME, organism-based; settings: in vivo; summary of the method: as §1
[16] = test system: U-87 MG; assay: Inhibition of tumor growth in human U87MG cells xenografted in CD1 nude mouse assessed as tumor volume po QD for 18 days relative to control; format: functional, organism-based; settings: U-87MG ATCC; summary of the method: as §3
[17] = biological target: Cyclin-dependent kinase 2 (Homo sapiens, UniProt P24941); assay: Inhibition of CDK2
[18] = Antitumor activity against human U87MG cells xenografted in CD1 nude mouse assessed as inhibition of tumor growth at 30 mg/kg, po QD for 18 days relative to control; format: functional, U-87MG ATCC; settings: U-87 MG, 432 h, read-out: GI; summary of the method: as §3
[19] = test system: U-87MG ATCC; assay: Selectivity ratio of IC50 for AKT1 in human U87MG cells to IC50 for AKT1; format: cell-based
[20] = Inhibition of PKA
[21] = Clearance in Sprague-Dawley rat at 2 mg/kg, iv; format: ADME, organism-based; design: dose 2 mg/kg, route intravenous; settings: in vivo; summary of the method: as §2

Mast/stem cell growth factor receptor Kit, sequence (P10721 whole entry): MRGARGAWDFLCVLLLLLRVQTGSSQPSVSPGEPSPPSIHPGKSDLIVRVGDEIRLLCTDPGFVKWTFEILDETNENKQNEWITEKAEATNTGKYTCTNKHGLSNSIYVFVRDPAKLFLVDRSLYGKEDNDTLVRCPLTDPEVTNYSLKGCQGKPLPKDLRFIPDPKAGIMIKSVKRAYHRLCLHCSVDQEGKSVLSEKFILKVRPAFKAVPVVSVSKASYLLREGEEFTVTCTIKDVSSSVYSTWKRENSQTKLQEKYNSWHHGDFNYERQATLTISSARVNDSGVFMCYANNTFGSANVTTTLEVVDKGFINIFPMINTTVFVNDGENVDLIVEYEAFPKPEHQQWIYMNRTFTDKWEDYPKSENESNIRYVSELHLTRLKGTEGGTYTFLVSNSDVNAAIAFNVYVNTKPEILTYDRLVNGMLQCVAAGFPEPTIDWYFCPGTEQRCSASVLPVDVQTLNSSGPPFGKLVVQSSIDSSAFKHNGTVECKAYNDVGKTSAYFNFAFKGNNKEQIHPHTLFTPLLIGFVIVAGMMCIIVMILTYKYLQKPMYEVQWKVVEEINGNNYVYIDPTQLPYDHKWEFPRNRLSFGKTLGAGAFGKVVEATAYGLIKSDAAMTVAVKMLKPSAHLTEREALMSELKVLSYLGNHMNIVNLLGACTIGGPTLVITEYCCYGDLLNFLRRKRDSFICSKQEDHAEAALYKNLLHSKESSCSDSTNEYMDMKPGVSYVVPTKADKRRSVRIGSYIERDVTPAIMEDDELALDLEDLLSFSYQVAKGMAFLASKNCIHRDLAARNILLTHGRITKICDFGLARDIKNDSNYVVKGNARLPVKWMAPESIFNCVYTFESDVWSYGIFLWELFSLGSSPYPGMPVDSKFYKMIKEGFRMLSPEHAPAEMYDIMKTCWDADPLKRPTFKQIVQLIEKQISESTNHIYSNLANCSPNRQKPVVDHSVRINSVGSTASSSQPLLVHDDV

Compound | pIC50 [11] | pIC50 [13] | pIC50 [17] | pIC50 [20] | further results
N[C@H](CNc1ncc(-c2ccc3cncnc3c2)s1)Cc1ccc(C(F)(F)F)cc1 | 7.46 | 5.89 | 6.87 | 6.90 | Ratio IC50 [19]: 37
N[C@H](CNc1nnc(-c2ccc3cnccc3c2)s1)Cc1ccc(C(F)(F)F)cc1 | 8.49 |  |  | 8.12 | 
N[C@H](CNc1ncc(-c2ccc3nnccc3c2)s1)Cc1ccc(C(F)(F)F)cc1 | 6.85 |  | < 5.70 | 6.31 | 
N[C@H](CNc1ncc(-c2ccc3[nH]ncc3c2)s1)Cc1ccc(Cl)cc1 | 8.07 | 6.14 |  | 7.40 | Ratio IC50 [19]: 86
N[C@H](CNc1nnc(-c2ccc3cnccc3c2)o1)Cc1ccc(C(F)(F)F)cc1 | 7.07 |  | 6.46 | 6.88 | 
N[C@H](CCc1cc(-c2ccc3cnccc3c2)no1)Cc1ccc(C(F)(F)F)cc1 | 7.40 | 5.42 | 6.93 | 7.30 | Ratio IC50 [19]: 95
N[C@H](CNc1ncc(-c2ccc3cn[nH]c(=O)c3c2)s1)Cc1ccc(C(F)(F)F)cc1 | < 6.00 |  | < 6.00 | 6.31 | 
Nc1cc2cc(-c3cnc(NC[C@@H](N)Cc4ccc(C(F)(F)F)cc4)s3)ccc2cn1 | 7.94 | 6.05 | 7.81 | 8.07 | Ratio IC50 [19]: 77
N[C@H](CNc1cc(-c2ccc3cnccc3c2)no1)Cc1ccc(C(F)(F)F)cc1 | 7.77 |  | 7.03 | 7.40 | 
N[C@H](CNc1cnc(-c2ccc3cnccc3c2)s1)Cc1ccc(C(F)(F)F)cc1 | 6.39 |  | 5.97 | 6.73 | 
Nc1noc2ccc(-c3cnc(NC[C@@H](N)Cc4ccc(C(F)(F)F)cc4)s3)cc12 | 6.34 |  | < 5.70 | 6.38 | 
Cn1nc(N)c2ccc(-c3cnc(NC[C@@H](N)Cc4ccc(C(F)(F)F)cc4)s3)cc21 | 5.62 |  | < 5.70 | 6.92 | 
NC(=O)c1ccc(-c2cnc(NC[C@@H](N)Cc3ccc(C(F)(F)F)cc3)s2)cc1 | < 5.52 |  | < 5.00 | < 5.52 | 
N[C@H](CCc1nc(-c2ccc3cnccc3c2)no1)Cc1ccc(C(F)(F)F)cc1 | 5.80 |  | 5.33 | 6.01 | 
Cn1ncc2ccc(-c3cnc(NC[C@@H](N)Cc4ccc(C(F)(F)F)cc4)s3)cc21 | 6.05 |  |  | 6.64 | 
N[C@H](CNc1ncc(-c2ccc3cnccc3c2)s1)Cc1ccc(C(F)(F)F)cc1 | 8.31 | 6.37 | 7.91 | 8.23 | AUC(0-t) at 24 h [4]: 387 ng·h/mL; half-life [5]: 2.9 h; inhibition in vivo at 30 mg/kg [7]: 4%; Cmax [8]: 66 ng/mL; Vd [9]: 7.1 L/kg; concentration at 6 h [10]: 1.5 µM; bioavailability [15]: 20%; Ratio IC50 [19]: 88; clearance [21]: 45 mL/min/kg

More lines, main results first:

pIC50 [11] | pIC50 [13] | pIC50 [17] | pIC50 [20] | Compound | further results
7.74 | 6.52 | 6.73 |  | N[C@H](CNc1ncc(-c2ccc3c(c2)CC(=O)N3)s1)Cc1ccc(C(F)(F)F)cc1 | pIC50 [1]: 6.96; concentration at 3 h [2]: 6.2 µM; pIC50 [3]: 6.20; AUC(0-t) at 24 h [4]: 2600 ng·h/mL; half-life [5]: 4.3 h; pIC50 [6]: 6.52; inhibition in vivo at 30 mg/kg [7]: 43%; Cmax [8]: 417 ng/mL; Vd [9]: 6.8 L/kg; concentration at 6 h [10]: 3.5 µM; Activity [12]: 2%; pIC50 [14]: 6.60; bioavailability [15]: 64%; inhibition [16]: Dose-dependent effect; inhibition in vivo at 30 mg/kg [18]: 93%
7.02 | 5.22 | < 5.05 | 6.45 | N[C@H](CNc1ncc(-c2ccc3c(c2)CNC3=O)s1)Cc1ccc(C(F)(F)F)cc1 | 
8.10 | 6.30 | 6.86 | 6.49 | N[C@H](CNc1ncc(-c2ccc3[nH]c(=O)oc3c2)s1)Cc1ccc(C(F)(F)F)cc1 | AUC(0-t) at 24 h [4]: 348 ng·h/mL; half-life [5]: 3.8 h; Cmax [8]: 68 ng/mL; Vd [9]: 6.7 L/kg; bioavailability [15]: 11%; clearance [21]: 26.7 mL/min/kg
7.57 | 6.04 | 6.55 | 6.84 | N[C@H](CNc1ncc(-c2ccc3[nH]c(=O)sc3c2)s1)Cc1ccc(C(F)(F)F)cc1 | 
6.21 |  | < 6.00 | 6.48 | N[C@H](CNc1ncc(-c2ccc3cn[nH]c3c2)s1)Cc1ccc(C(F)(F)F)cc1 | 
7.81 | 6.20 | 6.56 | 6.75 | Cn1c(=O)[nH]c2ccc(-c3cnc(NC[C@@H](N)Cc4ccc(C(F)(F)F)cc4)s3)cc21 | 
5.48 |  | < 4.60 | 5.62 | N[C@H](CNc1ncc(-c2ccc3c(c2)CCC(=O)N3)s1)Cc1ccc(C(F)(F)F)cc1 | 
